From ChEMBL document CHEMBL1156975, “Discovery and SAR of potent, orally available 2,8-diaryl-quinoxalines as a new class of JAK2 inhibitors” (Bioorg Med Chem Lett, 2010)
In brackets after ≈: the same amount, converted by molar mass.

Legend:
[1] = biological target: Tyrosine-protein kinase JAK2 (Homo sapiens, UniProt O60674)
[2] = biological target: Non-receptor tyrosine-protein kinase TYK2 (Homo sapiens, UniProt P29597); assay: Inhibition of recombinant GST tagged TYK2 protein after 60 mins using FITC-Ahx-KKSRGDYMTMQIG-NH2 substrate
Sequence of Non-receptor tyrosine-protein kinase TYK2 (P29597 whole entry): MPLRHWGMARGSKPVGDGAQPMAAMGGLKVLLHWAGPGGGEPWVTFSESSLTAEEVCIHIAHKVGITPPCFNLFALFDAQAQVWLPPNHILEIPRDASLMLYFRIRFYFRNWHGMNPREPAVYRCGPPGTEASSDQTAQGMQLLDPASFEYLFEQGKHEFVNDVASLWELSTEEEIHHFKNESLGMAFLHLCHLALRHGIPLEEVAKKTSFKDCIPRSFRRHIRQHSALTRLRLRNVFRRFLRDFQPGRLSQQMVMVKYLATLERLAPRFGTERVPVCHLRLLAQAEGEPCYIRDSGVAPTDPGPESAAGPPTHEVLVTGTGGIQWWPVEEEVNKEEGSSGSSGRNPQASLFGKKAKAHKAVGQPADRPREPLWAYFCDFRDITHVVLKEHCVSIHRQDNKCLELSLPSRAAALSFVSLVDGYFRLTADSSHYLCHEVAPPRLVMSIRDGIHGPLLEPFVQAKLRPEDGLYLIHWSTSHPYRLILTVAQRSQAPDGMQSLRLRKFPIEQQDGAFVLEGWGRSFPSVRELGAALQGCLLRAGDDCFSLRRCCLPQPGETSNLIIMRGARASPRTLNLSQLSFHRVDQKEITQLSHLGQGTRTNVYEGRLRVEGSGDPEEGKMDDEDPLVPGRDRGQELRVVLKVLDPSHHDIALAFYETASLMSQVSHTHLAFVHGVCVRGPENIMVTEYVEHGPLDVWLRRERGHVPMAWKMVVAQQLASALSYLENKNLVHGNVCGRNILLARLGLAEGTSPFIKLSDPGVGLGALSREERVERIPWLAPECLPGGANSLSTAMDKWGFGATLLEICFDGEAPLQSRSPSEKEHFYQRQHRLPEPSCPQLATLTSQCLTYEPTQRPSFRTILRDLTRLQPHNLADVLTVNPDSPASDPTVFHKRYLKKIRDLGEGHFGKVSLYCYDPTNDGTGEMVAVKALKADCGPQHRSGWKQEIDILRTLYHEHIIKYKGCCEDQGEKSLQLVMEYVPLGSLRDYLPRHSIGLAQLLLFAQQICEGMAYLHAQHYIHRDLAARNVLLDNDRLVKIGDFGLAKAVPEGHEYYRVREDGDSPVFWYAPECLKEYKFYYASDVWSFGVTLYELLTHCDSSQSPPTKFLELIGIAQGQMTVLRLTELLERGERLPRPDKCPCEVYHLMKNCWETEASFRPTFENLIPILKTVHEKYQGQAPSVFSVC

[3] = biological target: Tyrosine-protein kinase JAK1 (Homo sapiens, UniProt P23458); assay: Inhibition of recombinant GST tagged JAK1 protein after 60 mins using FITC-Ahx-KKSRGDYMTMQIG-NH2 substrate
Sequence of Tyrosine-protein kinase JAK1 (P23458 whole entry): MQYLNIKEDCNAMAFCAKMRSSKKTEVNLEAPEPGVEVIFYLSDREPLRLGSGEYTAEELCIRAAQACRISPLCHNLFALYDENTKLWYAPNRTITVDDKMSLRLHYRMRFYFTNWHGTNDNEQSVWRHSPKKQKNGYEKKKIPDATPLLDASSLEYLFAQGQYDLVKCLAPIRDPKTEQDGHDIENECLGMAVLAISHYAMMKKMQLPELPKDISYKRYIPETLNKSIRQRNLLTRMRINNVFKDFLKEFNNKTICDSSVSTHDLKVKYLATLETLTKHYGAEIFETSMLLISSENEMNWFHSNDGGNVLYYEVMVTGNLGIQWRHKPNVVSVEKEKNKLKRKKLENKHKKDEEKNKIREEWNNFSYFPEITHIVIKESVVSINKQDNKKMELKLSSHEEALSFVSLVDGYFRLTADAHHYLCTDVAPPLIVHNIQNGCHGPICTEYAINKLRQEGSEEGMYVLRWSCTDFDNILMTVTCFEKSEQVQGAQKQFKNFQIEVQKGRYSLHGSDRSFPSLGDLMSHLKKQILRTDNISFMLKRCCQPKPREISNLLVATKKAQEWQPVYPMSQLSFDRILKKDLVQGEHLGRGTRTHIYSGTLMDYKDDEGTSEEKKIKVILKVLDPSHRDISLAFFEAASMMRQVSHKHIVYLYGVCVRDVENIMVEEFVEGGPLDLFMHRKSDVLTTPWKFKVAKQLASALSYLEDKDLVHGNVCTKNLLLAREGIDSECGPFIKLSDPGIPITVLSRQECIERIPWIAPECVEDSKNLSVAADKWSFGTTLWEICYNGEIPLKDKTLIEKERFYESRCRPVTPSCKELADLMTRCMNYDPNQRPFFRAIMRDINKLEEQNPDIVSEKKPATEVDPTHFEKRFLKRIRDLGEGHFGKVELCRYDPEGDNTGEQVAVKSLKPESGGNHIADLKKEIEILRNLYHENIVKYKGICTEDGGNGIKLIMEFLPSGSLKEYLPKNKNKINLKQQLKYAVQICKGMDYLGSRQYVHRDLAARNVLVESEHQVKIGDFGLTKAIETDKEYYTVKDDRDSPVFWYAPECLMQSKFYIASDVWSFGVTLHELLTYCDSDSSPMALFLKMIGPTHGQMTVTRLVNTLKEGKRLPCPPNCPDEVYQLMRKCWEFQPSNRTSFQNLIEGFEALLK

[4] = Partition coefficient, log P of the compound; format: physicochemical; conditions: octanol/water
[5] = Tmax in rat at 3 mg/kg, po or 1 mg/kg, iv by MS/MS analysis; format: ADME, organism-based; conditions: in vivo
Outline: (§1)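 Conscious, fed, permanently cannulated female rats, n=4; 1 mg/kg iv via femoral vein in 30% NMP/PEG200, and 3 mg/kg po by gavage in 50% aqueous PEG200, crossover with 48 h washout. Arterial blood was sampled for 48 h (iv) or 24 h (po), precipitated with CH3CN, and measured by C18 HPLC-MS/MS.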

[6] = Clearance in rat at 1 mg/kg, iv after 48 hrs by MS/MS analysis; conditions: in vivo
[7] = AUC in rat at 1 mg/kg, iv after 48 hrs by MS/MS analysis; format: ADME, organism-based; parameters: time < 48 hr, dose 1 mg/kg, route intravenous; conditions: plasma
Outline: as §1

[8] = Aqueous solubility at pH 6.8; format: physicochemical
[9] = Volume of distribution at steady state in rat at 1 mg/kg, iv or 3 mg/kg, po by MS/MS analysis; format: ADME, organism-based; conditions: in vivo, read-out: Vdss
Outline: as §1

[10] = Cmax in rat at 3 mg/kg, po or 1 mg/kg, iv by MS/MS analysis; format: ADME, organism-based; conditions: in vivo
Outline: as §1

[11] = Dissociation constant, pKa of the compound; format: physicochemical
[12] = Oral bioavailability in rat at 3 mg/kg after 24 hrs by MS/MS analysis; format: ADME, organism-based; conditions: in vivo
Outline: as §1

[13] = Half life in rat at 1 mg/kg, iv after 48 hrs by MS/MS analysis; conditions: in vivo
[14] = biological target: T1, Tyrosine-protein kinase JAK3 (Homo sapiens, UniProt P52333)
T1 sequence (P52333 whole entry): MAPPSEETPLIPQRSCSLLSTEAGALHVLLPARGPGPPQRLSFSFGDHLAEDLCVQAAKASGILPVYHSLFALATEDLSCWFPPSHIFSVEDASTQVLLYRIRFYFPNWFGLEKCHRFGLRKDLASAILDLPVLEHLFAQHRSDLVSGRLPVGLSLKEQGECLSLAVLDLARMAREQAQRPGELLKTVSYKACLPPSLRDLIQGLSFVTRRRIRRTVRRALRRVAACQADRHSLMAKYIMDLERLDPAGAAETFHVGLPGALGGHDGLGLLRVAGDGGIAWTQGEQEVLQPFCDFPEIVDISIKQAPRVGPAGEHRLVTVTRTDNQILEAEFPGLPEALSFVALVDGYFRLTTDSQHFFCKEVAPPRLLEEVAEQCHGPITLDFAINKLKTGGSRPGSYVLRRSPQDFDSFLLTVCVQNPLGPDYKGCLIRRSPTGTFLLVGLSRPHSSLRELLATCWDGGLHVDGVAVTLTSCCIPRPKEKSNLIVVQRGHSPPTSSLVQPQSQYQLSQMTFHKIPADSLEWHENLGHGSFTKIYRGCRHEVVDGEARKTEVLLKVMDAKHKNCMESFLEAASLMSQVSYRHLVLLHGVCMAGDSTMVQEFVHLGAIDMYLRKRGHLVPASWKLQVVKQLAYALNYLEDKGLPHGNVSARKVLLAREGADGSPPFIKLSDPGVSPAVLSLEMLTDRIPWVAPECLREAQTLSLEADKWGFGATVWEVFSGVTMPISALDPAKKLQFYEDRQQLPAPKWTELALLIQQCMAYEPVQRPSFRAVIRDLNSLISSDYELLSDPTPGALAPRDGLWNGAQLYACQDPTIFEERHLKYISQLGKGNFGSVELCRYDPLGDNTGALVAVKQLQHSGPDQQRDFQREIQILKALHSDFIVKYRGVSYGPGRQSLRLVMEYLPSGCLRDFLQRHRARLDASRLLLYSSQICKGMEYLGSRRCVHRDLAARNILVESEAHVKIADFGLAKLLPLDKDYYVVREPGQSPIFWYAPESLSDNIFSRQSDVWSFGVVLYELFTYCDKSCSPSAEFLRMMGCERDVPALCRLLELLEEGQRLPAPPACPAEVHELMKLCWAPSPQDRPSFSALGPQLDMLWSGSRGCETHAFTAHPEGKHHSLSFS

[15] = Growth inhibition of human SET2 cells expressing JAK2V617F mutant after 72 hrs by colorimetric WST1 assay; format: functional; conditions: SET-2, 72 h
Outline: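 Megakaryoblastic SET-2 cells were grown in RPMI with 10% FCS, 2 mM L-glutamine and 1% penicillin/streptomycin. Cells were exposed to an 8-point compound concentration range for 72 h. Proliferation was read by WST-1 colorimetric viability, relative to DMSO vehicle controls.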

[16] = biological target: Tyrosine-protein kinase ABL1 (Homo sapiens, UniProt P00519)
Sequence of Tyrosine-protein kinase ABL1 (P00519 whole entry): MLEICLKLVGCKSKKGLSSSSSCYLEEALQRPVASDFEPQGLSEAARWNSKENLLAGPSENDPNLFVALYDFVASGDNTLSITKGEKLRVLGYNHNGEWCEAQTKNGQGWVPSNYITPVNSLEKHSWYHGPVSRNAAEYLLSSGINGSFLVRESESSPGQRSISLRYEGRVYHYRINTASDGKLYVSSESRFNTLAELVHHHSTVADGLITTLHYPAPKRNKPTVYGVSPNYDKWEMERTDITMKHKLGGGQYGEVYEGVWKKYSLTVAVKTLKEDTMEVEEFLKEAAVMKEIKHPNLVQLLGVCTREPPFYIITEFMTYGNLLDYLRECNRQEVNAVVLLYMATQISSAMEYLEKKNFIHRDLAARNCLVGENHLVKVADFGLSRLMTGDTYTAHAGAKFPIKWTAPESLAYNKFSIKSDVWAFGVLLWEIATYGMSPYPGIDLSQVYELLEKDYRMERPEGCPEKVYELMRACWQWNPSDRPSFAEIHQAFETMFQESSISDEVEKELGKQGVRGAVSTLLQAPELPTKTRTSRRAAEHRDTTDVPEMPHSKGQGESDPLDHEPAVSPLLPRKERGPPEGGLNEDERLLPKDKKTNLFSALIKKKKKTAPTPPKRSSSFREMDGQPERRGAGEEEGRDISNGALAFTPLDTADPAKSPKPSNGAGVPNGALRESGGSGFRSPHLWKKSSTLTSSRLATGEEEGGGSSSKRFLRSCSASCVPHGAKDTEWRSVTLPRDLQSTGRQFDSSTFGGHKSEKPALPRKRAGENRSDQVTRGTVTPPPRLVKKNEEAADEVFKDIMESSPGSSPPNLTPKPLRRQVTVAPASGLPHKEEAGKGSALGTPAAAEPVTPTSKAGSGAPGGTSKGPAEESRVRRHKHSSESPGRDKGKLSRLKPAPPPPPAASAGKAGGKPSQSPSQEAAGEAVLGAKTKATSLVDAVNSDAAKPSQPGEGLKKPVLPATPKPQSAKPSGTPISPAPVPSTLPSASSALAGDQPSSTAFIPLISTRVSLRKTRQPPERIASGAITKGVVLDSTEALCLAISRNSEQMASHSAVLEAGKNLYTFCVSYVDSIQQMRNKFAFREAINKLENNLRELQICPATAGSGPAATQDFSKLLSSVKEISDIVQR

Rattus norvegicus [17] = assay: Oral bioavailability in rat at 3 mg/kg; format: ADME, organism-based; conditions: in vivo
Outline: (§2)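 Conscious rats given an iv bolus, then oral dosing at 3 mg/kg as a suspension in 0.5% carboxymethyl cellulose in bidistilled water. Clearance, volume of distribution, terminal half-life, oral AUC and bioavailability were derived.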

Rattus norvegicus [18] = assay: AUC in rat at 3 mg/kg, po; format: ADME, organism-based, Plasma; parameters: dose 3 mg/kg, route oral; conditions: in vivo
Outline: as §2

[19] = Terminal half life in iv dosed rat; format: ADME, organism-based; conditions: in vivo, read-out: beta t1/2 (converted)
Outline: as §2

[20] = Volume of distribution in iv dosed rat; format: ADME, organism-based; conditions: in vivo
Outline: as §2

Sequence of Tyrosine-protein kinase JAK2 (O60674 whole entry): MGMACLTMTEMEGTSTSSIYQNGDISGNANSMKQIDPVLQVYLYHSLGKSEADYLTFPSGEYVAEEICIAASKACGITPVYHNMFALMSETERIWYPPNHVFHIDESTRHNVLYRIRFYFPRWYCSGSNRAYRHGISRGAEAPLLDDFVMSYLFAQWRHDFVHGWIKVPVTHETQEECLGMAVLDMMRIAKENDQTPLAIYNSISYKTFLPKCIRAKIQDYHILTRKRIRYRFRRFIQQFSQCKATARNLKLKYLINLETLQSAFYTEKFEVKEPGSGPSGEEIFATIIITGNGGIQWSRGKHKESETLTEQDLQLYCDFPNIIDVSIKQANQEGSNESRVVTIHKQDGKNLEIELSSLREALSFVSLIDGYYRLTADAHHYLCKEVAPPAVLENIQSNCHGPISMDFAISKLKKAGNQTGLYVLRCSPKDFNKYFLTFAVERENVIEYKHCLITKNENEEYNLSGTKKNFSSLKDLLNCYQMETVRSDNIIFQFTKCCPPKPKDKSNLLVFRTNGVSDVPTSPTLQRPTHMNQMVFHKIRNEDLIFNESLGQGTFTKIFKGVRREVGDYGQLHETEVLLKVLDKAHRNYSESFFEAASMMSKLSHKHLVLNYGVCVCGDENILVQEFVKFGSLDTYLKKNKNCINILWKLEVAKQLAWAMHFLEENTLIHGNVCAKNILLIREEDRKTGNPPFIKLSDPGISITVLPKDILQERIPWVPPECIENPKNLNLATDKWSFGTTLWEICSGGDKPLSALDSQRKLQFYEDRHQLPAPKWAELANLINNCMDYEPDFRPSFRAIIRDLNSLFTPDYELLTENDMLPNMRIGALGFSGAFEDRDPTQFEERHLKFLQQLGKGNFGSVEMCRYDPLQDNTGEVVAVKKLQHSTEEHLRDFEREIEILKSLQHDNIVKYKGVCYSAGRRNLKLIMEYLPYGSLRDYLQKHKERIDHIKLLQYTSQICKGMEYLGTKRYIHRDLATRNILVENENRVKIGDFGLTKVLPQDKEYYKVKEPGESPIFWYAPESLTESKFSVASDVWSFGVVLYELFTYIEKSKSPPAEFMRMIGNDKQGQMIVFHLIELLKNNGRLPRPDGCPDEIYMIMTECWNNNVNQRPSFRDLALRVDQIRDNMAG

| SMILES | IC50 [1] [nM] | IC50 [2] [nM] | IC50 [3] [nM] | IC50 [14] [nM] | GI50 [15] [nM] | other results |
| --- | --- | --- | --- | --- | --- | --- |
| COc1cc(-c2cnc3cccc(-c4ccc(C(=O)N5CCOCC5)c(C)c4)c3n2)cc(OC)c1OC | 20 | 1400 | 460 | – | – | – |
| COc1cc(-c2cnc3cccc(-c4ccc(CN5CCOCC5)c(F)c4)c3n2)cc(OC)c1OC | 20 | 2200 | 250 | – | – | – |
| CN1CCN(c2ccc(-c3cnc4cccc(-c5cc(F)c(CN6CCOCC6)c(F)c5)c4n3)cc2)CC1 | 4.3 | 94 | 28 | 166 | 152 | logP [4]: 4; Tmax [5]: 5.8 h; clearance at 48 h [6]: 19 mL/min/kg; AUC at 48 h [7]: 1.65 µM·h; solubility [8]: 4 µg/mL (≈ 7.76 µM); Vd [9]: 18.9 L/kg; Cmax [10]: 74 nM; pKa [11]: 4.5; bioavailability [12]: 100%; half-life at 48 h [13]: 13.4 h |
| COc1cc(-c2cnc3cccc(-c4ccc(CN5CCOCC5)cc4C)c3n2)cc(OC)c1OC | 685 | 4200 | 1200 | 2700 | – | – |
| COc1cc(-c2cnc3cccc(-c4ccc(CN5CCOCC5)cc4F)c3n2)cc(OC)c1OC | – | 9300 | 4700 | 9900 | – | – |
| Cc1cc(-c2cccc3ncc(-c4ccc(C(=O)N5CCOCC5)c(C)c4)nc23)ccc1CN1CCOCC1 | – | 439 | 362 | 408 | – | – |
| COc1cc(-c2cnc3cccc(-c4ccc(CN5CCS(=O)(=O)CC5)cc4)c3n2)cc(OC)c1OC | – | 520 | 98 | – | – | – |
| COc1cc(-c2cnc3cc(C)cc(-c4ccc(CC(=O)N5CCS(=O)(=O)CC5)cc4)c3n2)cc(OC)c1OC | 4200 | > 10000 | > 10000 | > 10000 | – | – |
| COc1cc(-c2cnc3cc(F)cc(-c4ccc(CC(=O)N5CCOCC5)cc4)c3n2)cc(OC)c1OC | 101 | > 10000 | 940 | > 10000 | – | – |
| COc1cc(-c2cnc3cccc(-c4ccc(C(=O)N5CCOCC5)cc4)c3n2)cc(OC)c1OC | – | 2900 | 390 | – | – | – |
| Cc1cc(-c2cnc3cccc(-c4ccc(CN5CCS(=O)(=O)CC5)cc4)c3n2)ccc1C(=O)N1CCN(C)CC1 | 7.1 | – | 89 | 232 | 96 | logP [4]: 2.8; pKa [11]: 3.9 |
| COc1cc(-c2cnc3cccc(-c4ccc(CN5CCOCC5)cc4)c3n2)cc(OC)c1OC | – | > 10000 | 1500 | > 10000 | – | – |
| Cc1cc(-c2cnc3cccc(-c4ccc(CN5CCOCC5)c(F)c4)c3n2)ccc1C(=O)N1CCOCC1 | 12.5 | 520 | 190 | 630 | 226 | – |
| CN1CCN(c2ccc(-c3cnc4cccc(-c5cc(F)c(CN6CCS(=O)(=O)CC6)c(F)c5)c4n3)cn2)CC1 | 6.8 | 86 | 82 | 230 | 98 | logP [4]: 3.8; Tmax [5]: 8 h; clearance at 48 h [6]: 39 mL/min/kg; AUC at 48 h [7]: 0.76 µM·h; solubility [8]: 4 µg/mL (≈ 7.08 µM); Vd [9]: 13.2 L/kg; Cmax [10]: 47 nM; pKa [11]: 3.6; bioavailability [12]: 100%; half-life at 48 h [13]: 4.8 h |
| Fc1cc(-c2cccc3ncc(-c4cnn(C5CCNCC5)c4)nc23)cc(F)c1CN1CCOCC1 | – | – | – | – | 88 | IC50 [16]: 80 nM; Tmax [5]: 7 h; AUC at 48 h [7]: 1.47 µM·h; solubility [8]: > 1500 µg/mL; Vd [9]: 33 L/kg; Cmax [10]: 16 nM; pKa [11]: 5.5; bioavailability [12]: 31% |
| Cc1cc(-c2cnc3cccc(-c4cc(F)c(CN5CCOCC5)c(F)c4)c3n2)ccc1C(=O)N1CCOCC1 | 3.1 | 120 | 60 | 130 | 135 | – |
| COc1cc(-c2cnc3cccc(-c4ccc(CC(=O)N5CCOCC5)cc4)c3n2)cc(OC)c1OC | 13 | – | 91 | – | 228 | – |
| COc1cc(-c2cnc3cccc(-c4ccc(CN5CCOCC5)c(C)c4)c3n2)cc(OC)c1OC | – | 7130 | 1850 | – | – | – |
| COc1cc(-c2cnc3cccc(-c4ccc(CC(=O)N5CCS(=O)(=O)CC5)cc4)c3n2)cc(OC)c1OC | – | 340 | 35 | – | 119 | – |
| CNS(=O)(=O)c1ccc(-c2cccc3ncc(-c4cc(OC)c(OC)c(OC)c4)nc23)cc1 | – | 640 | 130 | 1300 | – | F (Rattus norvegicus [17]): 34%; AUC (Rattus norvegicus [18]): 4 µg·min/mL; half-life [19]: 1.69 h; Vd [20]: 6.75 L/kg |
